Laboratory results reported in ChEMBL document CHEMBL1153847, “Synthesis and in vitro cytotoxic evaluation of novel 3,4,5-trimethoxyphenyl substituted beta-carboline derivatives” (Eur J Med Chem, 2009).
pIC50: −log10 of the molar value.

Legend:
Format in all cases: functional, cell-based
[1] = system: BGC-823; experiment: Cytotoxicity against human BGC823 cells by MTT assay
Outline: (§1)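 Cells grown in RPMI-1640 with 10% (v/v) fetal calf serum, penicillin and streptomycin, at 37 °C in humidified 5% CO2. Compounds dissolved as DMSO stocks, with final DMSO in the medium at 2% (v/v) or lower. Run in 96-well microtitre cultures with MTT staining, following a published procedure with slight modification.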

[2] = system: Bel-7402; experiment: Cytotoxicity against human Bel7402 cells by MTT assay; outline: as §1
[3] = system: MCF7; experiment: Cytotoxicity against human MCF7 cells by MTT assay; outline: as §1
[4] = system: HepG2; experiment: Cytotoxicity against human HepG2 cells by MTT assay; outline: as §1
[5] = system: HeLa; experiment: Cytotoxicity against human HeLa cells by MTT assay; outline: as §1

Structure (SMILES): CCOC(=O)c1cc2c3ccccc3n(CC)c2c(-c2cc(OC)c(OC)c(OC)c2)n1
- pIC50 [1]: 4.27
- pIC50 [2]: < 4.00
- pIC50 [3]: < 4.00
- pIC50 [4]: < 4.00
- pIC50 [5]: < 4.00

Structure (SMILES): CCCCn1c2ccccc2c2ccnc(-c3cc(OC)c(OC)c(OC)c3)c21
- pIC50 [1]: 4.56
- pIC50 [2]: 4.37
- pIC50 [3]: 4.29
- pIC50 [4]: 4.28
- pIC50 [5]: 4.35

Structure (SMILES): CCn1c2ccccc2c2cc(C(=O)O)nc(-c3cc(OC)c(OC)c(OC)c3)c21
- pIC50 [1]: 4.18
- pIC50 [2]: 4.21
- pIC50 [3]: < 4.00
- pIC50 [4]: < 4.00
- pIC50 [5]: < 4.00

Structure (SMILES): CCn1c2ccccc2c2cc(CO)nc(-c3cc(OC)c(OC)c(OC)c3)c21
- pIC50 [1]: < 4.00
- pIC50 [2]: < 4.00
- pIC50 [3]: < 4.00
- pIC50 [4]: < 4.00
- pIC50 [5]: < 4.00

Structure (SMILES): CCOC(=O)c1cc2c3ccccc3n(C)c2c(-c2cc(OC)c(OC)c(OC)c2)n1
- pIC50 [1]: 4.25
- pIC50 [2]: < 4.00
- pIC50 [3]: < 4.00
- pIC50 [4]: < 4.00
- pIC50 [5]: < 4.00

Structure (SMILES): CCCCn1c2ccccc2c2cc(C(=O)O)nc(-c3cc(OC)c(OC)c(OC)c3)c21
- pIC50 [1]: 4.29
- pIC50 [2]: < 4.00
- pIC50 [3]: < 4.00
- pIC50 [4]: < 4.00
- pIC50 [5]: < 4.00

Structure (SMILES): CCn1c2ccccc2c2ccnc(-c3cc(OC)c(OC)c(OC)c3)c21
- pIC50 [1]: 4.45
- pIC50 [2]: 4.36
- pIC50 [3]: 4.14
- pIC50 [4]: < 4.00
- pIC50 [5]: 4.29

Structure (SMILES): CCOC(=O)c1cc2c([nH]c3ccccc32)c(-c2cc(OC)c(OC)c(OC)c2)n1
- pIC50 [1]: 4.02
- pIC50 [2]: < 4.00
- pIC50 [3]: 4.03
- pIC50 [4]: < 4.00
- pIC50 [5]: < 4.00

Structure (SMILES): CCOC(=O)c1cc2c3ccccc3n(CCCc3ccccc3)c2c(-c2cc(OC)c(OC)c(OC)c2)n1
- pIC50 [1]: 4.02
- pIC50 [2]: < 4.00
- pIC50 [3]: < 4.00
- pIC50 [4]: < 4.00
- pIC50 [5]: < 4.00

Structure (SMILES): CCn1c2ccccc2c2cc(C=O)nc(-c3cc(OC)c(OC)c(OC)c3)c21
- pIC50 [1]: < 4.00
- pIC50 [2]: < 4.00
- pIC50 [3]: < 4.00
- pIC50 [4]: < 4.00
- pIC50 [5]: < 4.00

Structure (SMILES): COc1cc(-c2nc(CO)cc3c4ccccc4n(C)c23)cc(OC)c1OC
- pIC50 [1]: < 4.00
- pIC50 [2]: < 4.00
- pIC50 [3]: < 4.00
- pIC50 [4]: < 4.00
- pIC50 [5]: < 4.00

Structure (SMILES): CCn1c2ccccc2c2cc(C(=O)NCCO)nc(-c3cc(OC)c(OC)c(OC)c3)c21
- pIC50 [1]: 4.13
- pIC50 [2]: < 4.00
- pIC50 [3]: 4.27
- pIC50 [4]: < 4.00
- pIC50 [5]: < 4.00

Structure (SMILES): COc1cc(-c2nccc3c4ccccc4n(C)c23)cc(OC)c1OC
- pIC50 [1]: 4.36
- pIC50 [2]: 4.04
- pIC50 [3]: 4.13
- pIC50 [4]: 4.06
- pIC50 [5]: 4.14

Structure (SMILES): COc1cc(-c2nc(C=O)cc3c4ccccc4n(C)c23)cc(OC)c1OC
- pIC50 [1]: < 4.00
- pIC50 [2]: < 4.00
- pIC50 [3]: < 4.00
- pIC50 [4]: < 4.00
- pIC50 [5]: < 4.00

Structure (SMILES): COc1cc(-c2nc(C=O)cc3c4ccccc4n(CCCc4ccccc4)c23)cc(OC)c1OC
- pIC50 [1]: < 4.00
- pIC50 [2]: < 4.00
- pIC50 [3]: < 4.00
- pIC50 [4]: < 4.00
- pIC50 [5]: < 4.00

Structure (SMILES): CCCCn1c2ccccc2c2cc(C(=O)NCCO)nc(-c3cc(OC)c(OC)c(OC)c3)c21
- pIC50 [1]: 4.43
- pIC50 [2]: < 4.00
- pIC50 [3]: 4.50
- pIC50 [4]: 4.06
- pIC50 [5]: < 4.00

Structure (SMILES): CCCCn1c2ccccc2c2cc(C(=O)OCC)nc(-c3cc(OC)c(OC)c(OC)c3)c21
- pIC50 [1]: 4.56
- pIC50 [2]: < 4.00
- pIC50 [3]: 4.36
- pIC50 [4]: < 4.00
- pIC50 [5]: < 4.00

Structure (SMILES): CCCCn1c2ccccc2c2cc(C=O)nc(-c3cc(OC)c(OC)c(OC)c3)c21
- pIC50 [1]: < 4.00
- pIC50 [2]: < 4.00
- pIC50 [3]: < 4.00
- pIC50 [4]: < 4.00
- pIC50 [5]: < 4.00

Structure (SMILES): COc1ccc2c(c1)[nH]c1c(C)nccc12 [HARMINE]
- pIC50 [1]: 4.17
- pIC50 [2]: 4.27
- pIC50 [3]: 4.14
- pIC50 [4]: 4.34
- pIC50 [5]: 4.22

Structure (SMILES): COc1cc(-c2nc(C(=O)O)cc3c4ccccc4n(C)c23)cc(OC)c1OC
- pIC50 [1]: 4.04
- pIC50 [2]: < 4.00
- pIC50 [3]: < 4.00
- pIC50 [4]: < 4.00
- pIC50 [5]: < 4.00

Structure (SMILES): CCCCn1c2ccccc2c2cc(CO)nc(-c3cc(OC)c(OC)c(OC)c3)c21
- pIC50 [1]: < 4.00
- pIC50 [2]: < 4.00
- pIC50 [3]: < 4.00
- pIC50 [4]: < 4.00
- pIC50 [5]: < 4.00

Structure (SMILES): COc1cc(-c2nc(CO)cc3c4ccccc4n(CCCc4ccccc4)c23)cc(OC)c1OC
- pIC50 [1]: < 4.00
- pIC50 [2]: < 4.00
- pIC50 [3]: < 4.00
- pIC50 [4]: < 4.00
- pIC50 [5]: < 4.00

Structure (SMILES): COc1cc(-c2nccc3c2[nH]c2ccccc23)cc(OC)c1OC
- pIC50 [1]: 4.37
- pIC50 [2]: 4.36
- pIC50 [3]: 4.50
- pIC50 [4]: 4.20
- pIC50 [5]: 4.71

Structure (SMILES): COc1cc(-c2nc(C(=O)NCCO)cc3c4ccccc4n(C)c23)cc(OC)c1OC
- pIC50 [1]: 4.04
- pIC50 [2]: < 4.00
- pIC50 [3]: 4.02
- pIC50 [4]: < 4.00
- pIC50 [5]: < 4.00
